Publication PMC2778733 (Journal of the American Chemical Society, 2008)
Like-named read-outs stand apart in the source and are kept apart here.

Columns and labels:
Siderocalin (Scn) [1] = molecular target: T1, Siderocalin (Scn) (Homo sapiens, UniProt P80188); assay: Fluorescence quenching binding assay of Scn; conditions: for Kd: 100 nM Scn, TBS pH 7.4, 5% DMSO
Method in brief: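 Recombinant Scn, 100 nM in TBS pH 7.4 with 32 μg/mL ubiquitin and 5% DMSO, was titrated with 2–10 equivalents of substrate. Tryptophan quenching was read at excitation 281 nm and emission 340 nm, corrected for dilution. Metal complexes were formed in situ from a DMSO ligand stock plus 1 eq. metal salt, equilibrated 1 h, and used as a 6 μM working solution. Apo ligands were prepared without metal. Kd came from a one-site nonlinear least-squares fit.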

Siderocalin (Scn) [2] = molecular target: T1, Siderocalin (Scn); conditions: cited from earlier work
[3] = [L] = 10 μmol L^−1, [Fe^III] = 1 μmol L^−1; cited from earlier work

T1 sequence (P80188 21-198): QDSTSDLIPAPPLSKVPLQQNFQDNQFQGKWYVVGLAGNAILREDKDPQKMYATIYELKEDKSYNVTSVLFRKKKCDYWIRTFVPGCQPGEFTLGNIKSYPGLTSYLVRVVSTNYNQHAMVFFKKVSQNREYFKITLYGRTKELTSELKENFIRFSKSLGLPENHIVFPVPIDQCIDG

`O=C(NCCN(CCNC(=O)c1cccc(O)c1O)CCNC(=O)c1cccc(=O)n1O)c1cccc(O)c1O` [trenCAM2(1,2-HOPO), tren(CAM)2(1,2-HOPO)] showed a Kd (Siderocalin (Scn) [1]; Fe^III complex) of 0.8 ± 0.3 nM, a Kd (Siderocalin (Scn) [1]; V^IV complex) of 40 ± 9 nM and a Kd (Siderocalin (Scn) [1]; no metal (apo ligand)) of 1.4 ± 0.3 nM.

In the case of `O=C(NCCN(CCNC(=O)c1cccc(=O)n1O)CCNC(=O)c1cccc(=O)n1O)c1cccc(=O)n1O` [tren(1,2-HOPO)3], the Kd (Siderocalin (Scn) [1]; Fe^III complex) is reported as greater than 600 nM, the Kd (Siderocalin (Scn) [1]; V^IV complex) is reported as 300 ± 30 nM and the “Scn affinity in words” value (Siderocalin (Scn) [1]; apo ligand, pH 7.4) is reported as “micromolar affinity range”. For the same compound, the Kd (Siderocalin (Scn) [1]; no metal (apo ligand)) was 250 ± 30 nM.

For `Cn1ccc(C(=O)NCCN(CCNC(=O)c2cccc(O)c2O)CCNC(=O)c2ccn(C)c(=O)c2O)c(O)c1=O` [trenCAM(Me-3,2-HOPO)2, tren(CAM)(Me-3,2-HOPO)2], the Kd (Siderocalin (Scn) [1]; Fe^III complex) was 150 ± 20 nM.

For `C[C@H]1OC(=O)[C@@H](NC(=O)CNC(=O)c2cccc(O)c2O)[C@@H](C)OC(=O)[C@@H](NC(=O)CNC(=O)c2cccc(O)c2O)[C@@H](C)OC(=O)[C@H]1NC(=O)CNC(=O)c1cccc(O)c1O` [bacillibactin], the “Binding by Scn in words” value (Siderocalin (Scn) [2]; apo siderophore) is given as “bound with high affinity” and the “Binding by Scn in words” value (Siderocalin (Scn) [2]; natural siderophores) is given as “sequestered”.

For `Cn1ccc(C(=O)NCCN(CCNC(=O)c2cccc(O)c2O)CCNC(=O)c2cccc(O)c2O)c(O)c1=O` [trenCAM2(Me-3,2-HOPO), tren(CAM)2(Me-3,2-HOPO)], the Kd (Siderocalin (Scn) [1]; Fe^III complex) was 120 ± 10 nM.

For `O=C(NCCN(CCNC(=O)c1cccc(=O)n1O)CCNC(=O)c1cccc(=O)n1O)c1cccc(O)c1O` [trenCAM(1,2-HOPO)2, tren(CAM)(1,2-HOPO)2], the Kd (Siderocalin (Scn) [1]; Fe^III complex) was 43 ± 2 nM, the Kd (Siderocalin (Scn) [1]; V^IV complex) was 220 ± 70 nM and the Kd (Siderocalin (Scn) [1]; no metal (apo ligand)) was 140 ± 10 nM.

For `Cn1ccc(C(=O)NCCN(CCNC(=O)c2ccn(C)c(=O)c2O)CCNC(=O)c2ccn(C)c(=O)c2O)c(O)c1=O` [tren(Me-3,2-HOPO)3], the Kd (Siderocalin (Scn) [1]; Fe^III complex) was greater than 600 nM.

In the case of `CC(=O)N(O)CCCCCNC(=O)CCC(=O)N(O)CCCCCNC(=O)CCC(=O)N(O)CCCCCN` [desferrioxamine B], the “pM value (pM = -log[Fe^III])” value [3] is listed as 26.6.

For `O=C(N[C@H]1COC(=O)[C@@H](NC(=O)c2cccc(O)c2O)COC(=O)[C@@H](NC(=O)c2cccc(O)c2O)COC1=O)c1cccc(O)c1O` [enterobactin], the “Binding by Scn in words” value (Siderocalin (Scn) [2]; apo siderophore) is listed as “bound with high affinity”, the “Binding by Scn in words” value (Siderocalin (Scn) [2]; natural siderophores) is listed as “sequestered” and the “pM value (pM = -log[Fe^III])” value [3] is listed as 35.3.

For `O=C(NCCN(CCNC(=O)c1cccc(O)c1O)CCNC(=O)c1cccc(O)c1O)c1cccc(O)c1O` [trenCAM3, tren(CAM)3], the Kd (Siderocalin (Scn) [2]; Fe^III complex) is listed as 0.3 ± 0.1 nM, the Kd (Siderocalin (Scn) [1]; V^IV complex) is listed as 1.3 ± 0.3 nM and the Kd (Siderocalin (Scn) [1]; no metal (apo ligand)) is listed as 1.2 ± 0.2 nM.

For `O=C(N[C@H]1COC(=O)[C@@H](NC(=O)c2cc([C@@H]3O[C@H](CO)[C@@H](O)[C@H](O)[C@H]3O)cc(O)c2O)COC(=O)[C@@H](NC(=O)c2cc([C@@H]3O[C@H](CO)[C@@H](O)[C@H](O)[C@H]3O)cc(O)c2O)COC1=O)c1cccc(O)c1O` [salmochelin-S4], the “Binding by Scn in words” value (Siderocalin (Scn) [2]; natural siderophores) is listed as “not bound”.

In the case of `O=C1CCC(=O)N(O)CCC(O)CNC(=O)CCC(=O)N(O)CCC(O)CN1` (centres unmarked) [alcaligin], the “Binding by Scn in words” value (Siderocalin (Scn) [2]; natural siderophores) is given as “not bound”.

For `O=C(CC(O)(CC(=O)NCCCCNCCCNC(=O)c1ccc(O)c(O)c1)C(=O)O)NCCCCNCCCNC(=O)c1ccc(O)c(O)c1` [petrobactin], the “Binding by Scn in words” value (Siderocalin (Scn) [2]) is given as “not bound”.

For `CC(=O)N(O)CCCC[C@H](NC(=O)CC(O)(CC(=O)N[C@@H](CCCCN(O)C(C)=O)C(=O)O)C(=O)O)C(=O)O` [aerobactin], the “Binding by Scn in words” value (Siderocalin (Scn) [2]; natural siderophores) is given as “not bound”.
